# Data from ChEMBL document CHEMBL1122241, “A simplified high-pressure liquid chromatography method for determining lipophilicity for structure-activity relationships” (J Med Chem, 1983).
# Tests used:
# [1] = Compound is evaluated for […] log k; assay type: physicochemical; conditions: octanol/water
# In short: (§1)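 Log k' was measured by reverse-phase HPLC on dry-packed deactivated C18/Corasil columns (10 and 50 cm, 2-mm i.d.) at 22 °C, flow 1 mL/min, with UV detection at 254 nm. The mobile phase was methanol-modified aqueous phosphate buffer at μ 0.15. Void time came from methanol injection, and k' = (tr − t0)/t0.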
# [2] = Negative log of molar concentration (-log ED50) required to reduce cell division by 50% in Arbacia egg; assay type: functional
# Oryctolagus cuniculus = organism: Oryctolagus cuniculus; assay: Negative log of minimum effective dose (moles per kilogram) in rabbits (hypnotic); assay type: functional
# [3] = (§2) pKa value is evaluated; assay type: physicochemical
# Rattus norvegicus = organism: Rattus norvegicus; assay type: functional
# [4] = A pKa value is evaluated; assay type: physicochemical
# [5] = ACompound is evaluated for […] log k; assay type: physicochemical; conditions: octanol/water
# In short: as §1, with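 “0.15. Calculated pH was 7.45 for sulfonamides and 7.31 for barbiturates.” for “0.15.”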
# [6] = Negative log of Langmuir's alpha constant (-log alpha), which is inversely proportional to the effective binding constant (protein binding); assay type: ADME
# [7] = pKa value is evaluated; activity is unretained; assay type: physicochemical
# In short: (§3)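 Determined in-house by computer-controlled spectrophotometric titration (absorbance vs. pH) of each sulfonamide. Samples were in buffered aqueous solution of HCl/HOAc/Mops/glycine, 0.0005 N each. A manual wavelength scan of each compound set the wavelength at which its titration was run.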
# [8] = as §2; assay type: physicochemical; in short: as §3; remark: listed apart in the source
# Escherichia coli [9] = assay: Minimum inhibitory concentration (bacteriostatic) against Escherichia coli at pH 7.4; assay type: functional
# Escherichia coli [10] = assay: Minimum inhibitory concentration (bacteriostatic) against Escherichia coli at pH 7.2 (Sauterne''s medium); assay type: functional
SMILES,Log K [1],-Log ED50 [2],-Log C (Oryctolagus cuniculus),pKa [3],-Log alpha [6],-Log C (Escherichia coli [9]),-Log C (Escherichia coli [10]),also measured
C=CCC1(CC=C)C(=O)NC(=O)NC1=O [ALLOBARBITAL],0.6,1.79,3.54,,,,,
CCC1(CCC(C)C)C(=O)NC(=O)NC1=O [AMOBARBITAL],1.33,2.82,,,,,,
C=CCC1(C(C)C)C(=O)NC(=O)NC1=O [APROBARBITAL],0.75,2.01,3.6,7.73,,,,-Log C (Rattus norvegicus): 2.41
CCC1(CC)C(=O)NC(=O)NC1=O [BARBITAL],0.16,1.49,3.09,7.75,,,,-Log C (Rattus norvegicus): 1.32
CCC(C)C1(CC)C(=O)NC(=O)NC1=O (stereo not drawn) [BUTABARBITAL],,,3.63,,,,,pKa [4]: 7.89; Log K [5]: 0.95
C=CCC1(CC(C)C)C(=O)NC(=O)NC1=O [BUTALBITAL],1.01,,3.63,7.54,,,,-Log C (Rattus norvegicus): 2.8
CCC1(C2=CCCCC2)C(=O)NC(=O)NC1=O [CYCLOBARBITAL],0.91,2.24,,7.36,,,,
CN1C(=O)NC(=O)C(C)(C2=CCCCC2)C1=O (stereo not drawn) [HEXOBARBITAL],1.13,,4.37,,,,,pKa [4]: 7.36
CCC1(CC)C(=O)NC(=O)N(C)C1=O [METHARBITAL],0.71,,3.12,,,,,
C=CCC1(C(C)C#CCC)C(=O)NC(=O)N(C)C1=O (stereo not drawn) [METHOHEXITAL],1.96,,4.74,4.74,,,,
CCCC(C)C1(CC)C(=O)NC(=O)NC1=O (stereo not drawn) [PENTOBARBITAL],1.32,2.92,4.05,8.02,,,,-Log C (Rattus norvegicus): 3.07
CCC1(c2ccccc2)C(=O)NC(=O)NC1=O [PHENOBARBITAL],0.56,2.02,3.32,7.26,,,,-Log C (Rattus norvegicus): 1.88
C=CCC1(C(C)CCC)C(=O)NC(=O)NC1=O (stereo not drawn) [SECOBARBITAL],1.52,3.62,4.2,7.92,,,,-Log C (Rattus norvegicus): 3.19
CC(=O)NS(=O)(=O)c1ccc(N)cc1 [SULFACETAMIDE],,,,,-3.15,3.248,-0.52,Log K [7]: activity is unretained; pKa [8]: 5.78
Nc1ccc(S(=O)(=O)Nc2ncccn2)cc1 [SULFADIAZINE],0.223,,,,-2.99,4.337,-0.08,
[H]/N=C(/N)NS(=O)(=O)c1ccc(N)cc1 [SULFAGUANIDINE],-0.00612,,,12,,,1.81,
Cc1ccnc(NS(=O)(=O)c2ccc(N)cc2)n1 [SULFAMERAZINE],0.829,,,6.98,-2.23,4.469,0.06,
Cc1cc(C)nc(NS(=O)(=O)c2ccc(N)cc2)n1 [SULFAMETHAZINE],1.49,,,7.7,-2.28,,0.11,
Cc1cc(NS(=O)(=O)c2ccc(N)cc2)no1 [SULFAMETHOXAZOLE],,,,,-2.51,4.634,0.06,
COc1ccc(NS(=O)(=O)c2ccc(N)cc2)nn1 [SULFAMETHOXYPYRIDAZINE],1.35,,,7.2,-1.75,4.57,0,
Nc1ccc(S(N)(=O)=O)cc1 [SULFANILAMIDE],,,,,-2.98,2.824,-2.11,
Nc1ccc(S(=O)(=O)Nc2nccs2)cc1 [SULFATHIAZOLE],0.887,,,7.25,-2.45,4.597,-0.18,
Cc1noc(NS(=O)(=O)c2ccc(N)cc2)c1C [SULFISOXAZOLE],0.762,,,,-1.73,4.56,-0.45,
C=CCC1(C(C)CCC)C(=O)NC(=S)NC1=O (stereo not drawn) [THIAMYLAL],1.72,,4.15,,,,,
CCCC(C)C1(CC)C(=O)NC(=S)NC1=O (stereo not drawn) [THIOPENTAL],1.52,,3.98,,,,,
